# Many of the other results were omitted from the sample, so hits are more common in it than they were.
# TLR4 MyD88 comp = blocks binding of human TLR4 to MyD88 | HeLa CL3-4 TLR4/MyD88 BLA complementation, FRET ratio | inhibition, % at 8.4 µM | 0.18% of 200,000 active; in the data active = inhibition above about 25%;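 also: 0% = vehicle and 100% = reference inhibitor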
# CHOP UPR activ = apoptotic UPR (CHOP) activation; AID 449763; activation, % at 10 µM; CHO-CHOP luciferase reporter, luminescence; percent of tunicamycin response over DMSO baseline; 0.34% of 330,000 active;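 active = at 10 µM dose, activation of 40% or more, normalized to positive control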;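 also: 100% = tunicamycin at 10 µg/mL and 0% = DMSO alone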
#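 System: CHO-CHOP luciferase reporter cell line | Buffer or medium: F12 medium containing 10% fetal bovine serum | Doses: One dose, 10 µM in 0.5% DMSO | Times: 6 h compound exposure at 37 °C after overnight seeding | Signal: Luciferase luminescence | Read-out: % activation vs tunicamycin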
# UPR XBP1 act = adaptive UPR (XBP1) activation; CHO-XBP1 luciferase reporter, IRE1-XBP1 UPR activation, luminescence; percent of tunicamycin response, DMSO as zero; activation, % at 20 µM; 0.33% of 330,000 active;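 active = versus positive control, 20 µM dose yields 30% or more activation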;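 also: 100% = tunicamycin at 10 µg/mL and 0% = DMSO only wells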
#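 Test system: CHO-XBP1 luciferase reporter cells | Buffer or medium: Serum-containing F12 medium, 10% FBS | Schedule: 6 h compound exposure at 37 °C, 5% CO2 | Detection: Steady-Glo luciferase glow luminescence, 10 min after reagent addition | Read-out basis: Activation, % of tunicamycin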
# CHOP inhibitor = CHOP inhibition in unfolded protein response | CHO-K1 CHOP-promoter luciferase, tunicamycin-induced, 15-18 h | inhibition, % at 10 µM | 3.8% of 220,000 active;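 active = compounds that reduced the stress-induced luciferase reporter signal by more than about 70% of percent inhibition, limit read from the data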;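 also: 0% = tunicamycin plus vehicle and 100% = wells without tunicamycin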
# TLR9-MyD88 block = blocks human TLR9 binding to MyD88; 0.21% of 340,000 active; inhibition, % at 4.98 µM; CHO BLA complementation TLR9-MyD88, CCF4 FRET ratio; AID 504734;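 active = inhibition above the mean over all tested compounds plus 3 SD, cut at about 21% in these data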;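 also: 0% = DMSO only wells and 100% = clavulanate BLA inhibitor control wells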
# NOD2-RIPK2 inh = blocks binding of human NOD2 to RIPK2; O43353; CHO BLA complementation NOD2-RIPK2, CCF4 ratio; 0.38% of 360,000 active; inhibition, % at 4.98 µM; in the data active = inhibition above about 21%;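 also: 0% = vehicle only and 100% = reference blocker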
# CHOP confirm = confirmation of CHOP induction inhibitors; inhibition, % at 10 µM; 45% of 2,100 active; AID 504437; shares compounds with CHOP inhibitor; CHO-CHOP promoter luciferase reporter, tunicamycin-induced, luminescence;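 active = mean of three repeat readings of reporter signal inhibition above a set limit, cut at about 70% in these data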;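 also: 0% = tunicamycin plus vehicle and 100% = wells lacking tunicamycin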
# CHOP UPR conf = apoptotic UPR (CHOP) activation, confirmed; shares compounds with CHOP UPR activ; CHO-CHOP cells, CHOP-luciferase reporter luminescence; percent of tunicamycin response, DMSO as zero; activation, % at 10 µM; 64% of 1,000 active; AID 463112; in the data active = activation above about 33%;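 also: 0% = DMSO wells and 100% = tunicamycin 10 µg/mL wells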
# XBP1 UPR conf = adaptive UPR (XBP1) activation, confirmed | 63% of 1,000 active | CHO-XBP1 IRE1-XBP1 luciferase reporter, luminescence | shares compounds with UPR XBP1 act | activation, % at 20 µM;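 active = reporter signal at least 30% of the positive control's activation in two or more of four replicate wells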;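 also: plate controls were DMSO negative control for no effect and tunicamycin 10 µg/mL positive control for full effect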
# Starred values were filed as active, the others as inactive; · = no result given.
SMILES,TLR4 MyD88 comp,CHOP UPR activ,UPR XBP1 act,CHOP inhibitor,TLR9-MyD88 block,NOD2-RIPK2 inh,CHOP confirm,XBP1 UPR conf,others
CN=C1SC(CC(=O)Nc2ccc(F)cc2F)C(=O)N1/N=C/c1ccc(OC(F)F)c(OC)c1 (configuration not stated),-11,30,201*,98*,-6,4,116*,5,
COc1ccc(Cn2c(SCc3cc(C)ccc3C)nc3cc(OC)c(OC)cc3c2=N)cc1,4,20,100*,104*,4,4,123*,67*,
O=C(c1ccccc1)c1nn(-c2ccccc2)c(=O)cc1C(F)(F)F,-6,1,-2,24,2,8,·,·,
CC12CCC(=O)N1C(C(=O)Nc1nc3ccc(F)cc3s1)CS2 (configuration not stated),·,0,0,·,8,-4,·,·,
COc1ccc(-c2ccc(C#N)c(SCC(=O)Nc3sc4c(c3C#N)CCC4)n2)cc1OC,-2,28,41*,102*,1,-10,16,56*,
CC1CN(S(=O)(=O)c2ccc(C(=O)Nc3nc(-c4cc5ccccc5o4)cs3)cc2)CC(C)O1 (configuration not stated),-11,13,48*,107*,1,10,73*,134*,
Cc1nn(CCCC(=O)Nc2cc(Oc3ccccc3)cc([N+](=O)[O-])c2)c(C)c1[N+](=O)[O-],18,-1,-3,61,4,-5,·,·,
CCc1ccc(-c2nc(CN3CCC(C(=O)NCCN(CC)c4ccccc4)CC3)c(C)o2)cc1,1,4,57*,98*,4,-2,105*,35*,
O=S(=O)(/N=C(\Sc1ccc(Cl)cc1)c1ccccc1)c1ccccc1,-1,21,43*,103*,8,-7,35,3,
CCc1ccc(S(=O)(=O)NCCc2csc(-c3ccccc3)n2)s1,2,-1,-4,1,-9,11,·,·,
C#CCN(C[C@@H]1[C@@H](OC(=O)NC2CCCC2)[C@@H](OC(=O)NC2CCCC2)CN(C(=O)OC(C)C)N1C(=O)OC(C)C)S(=O)(=O)c1ccc(C)cc1,·,·,·,·,-13,-3,·,·,
CCCCC[C@@H](C)N1C[C@H](COCc2ccccc2)Oc2cc(N3CC[C@H](O)C3)ccc2S1(=O)=O,·,·,·,·,·,-1,·,·,
O=C(Nc1ccc(C(F)(F)F)cc1)c1cc(-c2cccnc2)nc2ccc(Br)cc12,2,124*,91*,102*,-2,-2,93*,90*,CHOP UPR conf=81*
Cc1cc(C)c(Cn2c(=O)[nH][nH]c2=O)cc1Cn1c(=O)[nH][nH]c1=O,·,·,·,·,-2,1,·,·,
COc1cc(N(C(=O)Cc2cccs2)C(C(=O)NC2CCCCC2)c2ccc(C)cc2)ccc1-n1cnnn1 (configuration not stated),-4,-1,35*,105*,3,-7,92*,37*,
CCOc1cccc(C(=O)Nc2cccc(-c3nnc(-c4ccc(C)cc4)o3)c2)c1,-8,136*,162*,105*,-1,-8,103*,160*,CHOP UPR conf=54*
CCOC(=O)c1c(NC(=O)Cc2cccs2)sc(C(=O)NC2CCCCC2)c1C,-4,10,55*,106*,-5,9,74*,43*,
Cc1[nH]n(-c2ccccc2)c(=O)c1N=Nc1cccc(Cl)c1,·,3,4,·,-9,0,·,·,
Cc1cccc(NC(=O)/C(C#N)=C/c2cn(CC(=O)NCc3ccco3)c3ccccc23)c1C,-7,1,57*,109*,16,3,90*,168*,
Cc1cc(Nc2cccc([N+](=O)[O-])c2)n2c(nc3ccccc32)c1C#N,2,18,37*,103*,-6,-5,87*,12,
O=C(Nc1ccc(N2CCOCC2)c(S(=O)(=O)Nc2ccccc2Cl)c1)c1ccc(F)cc1,·,0,-2,·,2,-23,·,·,
O=C(Nc1ccc(-c2nc3ncccc3o2)cc1)c1ccc(Br)o1,-9,5,62*,103*,-6,-5,-18,4,
O=C(NCc1ccccc1)NC(O)C(Cl)(Cl)Cl (configuration not stated),5,-1,-3,2,5,-3,·,·,
CCOC(=O)c1nnc(-c2ccccc2)nc1Oc1ccc(Cl)cc1,9,31,72*,106*,-7,-11,-4,85*,
CCOC(=O)C1=C(O)/C(=C/c2ccc(OCC(=O)O)c(OCC)c2)SC1=Nc1ccc(OC)cc1,-6,1,-3,12,4,-3,·,·,
SMILES,TLR4 MyD88 comp,CHOP UPR activ,UPR XBP1 act,CHOP inhibitor,TLR9-MyD88 block,NOD2-RIPK2 inh,CHOP confirm,XBP1 UPR conf,others
COc1ccc(-c2nc(-c3ccc(NC(=O)c4ccc(Br)o4)cc3)no2)cc1OC,4,30,35*,103*,1,-12,110*,16,
COc1ccc(C=O)cc1COc1c(F)c(F)cc(F)c1F,-8,-1,2,45,-5,6,·,·,
CC(C)=CCCC1(C)C=Cc2c(c(C)cc3c2[nH]c2cc(O)ccc23)O1 (configuration not stated),·,4,63*,104*,4,0,119*,67*,
CN1CC(C(=O)Nc2ccc(F)c(Cl)c2)CC1=O (configuration not stated),·,2,-2,·,2,2,·,·,
CC(C)(C)c1ccc(C2CC2C(=O)N/N=C\c2cc3ccccc3nc2Cl)cc1 (configuration not stated),-5,-3,-2,0,-13,4,·,·,
Cc1cnc(NC(=O)c2cc3c(C)nn(Cc4ccccc4Cl)c3s2)s1,6,4,43*,104*,-11,-14,9,82*,
CCc1ccc(NC(=O)C(CC)Sc2nc3cc4c(cc3c(=O)n2Cc2ccco2)OCO4)cc1 (configuration not stated),0,96*,106*,96*,2,2,-60,127*,CHOP UPR conf=88*
COc1ccc(NC(=O)NCCCN2CCN(c3ccccc3F)CC2)cc1,·,-1,-1,0,-14,-13,·,·,
Cc1cc(N2CCN(c3ccc([N+](=O)[O-])c4cccnc34)CC2)c2ccccc2n1,0,42*,104*,105*,-8,12,54,62*,CHOP UPR conf=53*
